Measured values of several laboratories.
AMY2: Pancreatic alpha-amylase (AMY2, Sus scrofa, UniProt P00690)
D14: D14 (Arabidopsis thaliana, UniProt Q9SQR3)
ATM: Serine-protein kinase ATM (ATM, Homo sapiens, UniProt Q13315)

SMILES | target | test | conditions | quantity | value
C#Cc1cc(-c2cc(Nc3nc(N[C@@H](C)c4ccc(F)cn4)ncc3Cl)n[nH]2)ccc1C=O | MAP kinase-activated protein kinase 5 (MAPKAPK5, Homo sapiens, UniProt Q8IW41) | enzyme activity, inhibitor | 0.2 µM | inhibition | 14.9%
C[C@]1(O)CCCN(c2nc(Nc3ccc(S(=O)(=O)N[C@H]4CC[C@H](CN5CCN(c6ccc(C7CCC(=O)NC7=O)cc6F)CC5)CC4)cc3Cl)ncc2C(F)(F)F)C1 (stereo partly drawn) | Cyclin-dependent kinase 4, with cyclin D3 (CDK4, Homo sapiens, UniProt P11802) | binding, competition with immobilised ligand | 1 µM | remaining binding | 100%
O=C1C[C@@H](c2ccccc2)Oc2cc(O)cc(O)c21 | AMY2 | enzyme activity, inhibitor | 50 µM | inhibition | 25.2%
CC1=C(/C=C/C(C)=C/C=O)C(C)(C)CCC1 | D14 | thermal stability, DSF | 1 µM | ΔTm | 0 °C
O=c1c(O)c(-c2ccc(O)c(O)c2)oc2c(Br)c(O)c(Br)c(O)c12 | AMY2 | enzyme activity, inhibitor | 50 µM, 30 min | inhibition | 70.2%
C1=C/COCc2cc(ccc2OCCN2CCCC2)Nc2nccc(n2)-c2cccc(c2)COC/1 | Myosin-IIIb (MYO3B, Homo sapiens, UniProt Q8WXR4) | binding | 0.1 µM | remaining binding | 100%
CCCCC(=O)Nc1ccc(-c2ccc3ncn(CCC)c(=O)c3c2)cn1 | Serine/threonine-protein kinase 24 (STK24, Homo sapiens, UniProt Q9Y6E0) | binding, competition with immobilised ligand | 0.5 µM | remaining binding | 97%
COc1ccc2oc(-c3ccc4nc(N)oc4c3)c/c(=N\c3ccccc3NC(=O)CCN)c2c1 | ATM | binding, competition with immobilised ligand | 1 µM | remaining binding | 94%
Cc1cc(S(=O)(=O)N[C@H]2CC[C@H](CN3CCN(c4ccc(C5CCC(=O)NC5=O)cc4F)CC3)CC2)ccc1Nc1ncc(C(F)(F)F)c(N2CCC[C@](C)(O)C2)n1 (stereo partly drawn) | Cyclin-dependent kinase 4 (CDK4, Homo sapiens, UniProt P11802) | binding, competition with immobilised ligand | 1 µM | remaining binding | 100%
O=c1cc(-c2ccc(O)cc2)oc2c(Br)c(O)c(Br)c(O)c12 | AMY2 | enzyme activity, inhibitor | 50 µM | inhibition | 69.3%
NC/C(=C\F)COc1cccc(Cn2c(=S)[nH]c(=O)c3[nH]cnc32)c1 | Muscarinic acetylcholine receptor M2 (CHRM2, Homo sapiens, UniProt P08172) | ligand displacement, radioligand | 10 µM | inhibition | < 50%
O=C1C[C@@H](c2ccc(O)cc2)Oc2cc(O)cc(O)c21 | AMY2 | enzyme activity, inhibitor | 50 µM | inhibition | 33.3%
CC(=O)/C=C/C=C(C)/C=C/C1=C(C)CC(O)CC1(C)C (stereo in doubt) | D14 | thermal stability | 20 µM | ΔTm | 4.65 °C
COc1cc(O)c2c(c1)O[C@H](c1ccccc1)CC2=O | AMY2 | enzyme activity, inhibitor | 50 µM | inhibition | 12.8%
CC1=C(/C=C/C(C)=C/C=O)C(C)(C)C[C@H](O)C1 | D14 | thermal stability, DSF | 1 µM | ΔTm | 0.28 °C
O=c1cc(-c2ccc(O)c(O)c2)oc2cc(O)cc(O)c12 | AMY2 | enzyme activity, inhibitor | 50 µM, 30 min | inhibition | 97.5%
CC1=CC(O/C=C2/C(=O)OC3c4ccccc4CC23)OC1=O (racemic) | D14 | thermal stability, DSF | 1 µM | ΔTm | -0.035 °C
Cc1cc(O)c(-c2ccc([C@@H](C)CN(C)C)cc2)c2c1[nH]c(=O)c1sccc12 | ATM | cell-free assay, inhibitor | 0.1 µM, lysate | inhibition | 6.43%
